Data as given in ChEMBL document CHEMBL2062477, “Dual-Specificity Phosphatase CDC25A/B Inhibitor Identified from a Focused Library with Nonelectrophilic Core Structure” (ACS Med Chem Lett, 2012).
Activity calls are given as the source filed them. The calls are words filed in the database; no cut-off is given here.

Experiments:
[1] = molecular target: T1, M-phase inducer phosphatase 1 (Homo sapiens, UniProt P30304); experiment: Inhibition of CDC25A
T1 sequence (P30304 whole entry): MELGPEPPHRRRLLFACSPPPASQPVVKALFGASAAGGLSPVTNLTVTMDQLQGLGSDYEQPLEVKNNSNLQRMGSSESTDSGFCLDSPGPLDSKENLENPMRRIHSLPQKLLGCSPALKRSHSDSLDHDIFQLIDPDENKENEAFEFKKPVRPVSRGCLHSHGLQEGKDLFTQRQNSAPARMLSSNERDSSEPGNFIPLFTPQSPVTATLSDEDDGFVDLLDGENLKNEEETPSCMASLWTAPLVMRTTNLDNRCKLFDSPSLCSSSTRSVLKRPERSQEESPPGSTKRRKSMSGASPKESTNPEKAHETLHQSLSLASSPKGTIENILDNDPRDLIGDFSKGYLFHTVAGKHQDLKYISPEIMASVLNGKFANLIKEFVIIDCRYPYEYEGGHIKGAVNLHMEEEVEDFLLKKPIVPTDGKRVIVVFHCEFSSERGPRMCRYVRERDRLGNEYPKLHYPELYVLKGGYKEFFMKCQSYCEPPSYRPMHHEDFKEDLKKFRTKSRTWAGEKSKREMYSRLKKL

[2] = molecular target: T2, M-phase inducer phosphatase 3 (Homo sapiens, UniProt P30307); experiment: Inhibition of CDC25C
T2 sequence (P30307 whole entry): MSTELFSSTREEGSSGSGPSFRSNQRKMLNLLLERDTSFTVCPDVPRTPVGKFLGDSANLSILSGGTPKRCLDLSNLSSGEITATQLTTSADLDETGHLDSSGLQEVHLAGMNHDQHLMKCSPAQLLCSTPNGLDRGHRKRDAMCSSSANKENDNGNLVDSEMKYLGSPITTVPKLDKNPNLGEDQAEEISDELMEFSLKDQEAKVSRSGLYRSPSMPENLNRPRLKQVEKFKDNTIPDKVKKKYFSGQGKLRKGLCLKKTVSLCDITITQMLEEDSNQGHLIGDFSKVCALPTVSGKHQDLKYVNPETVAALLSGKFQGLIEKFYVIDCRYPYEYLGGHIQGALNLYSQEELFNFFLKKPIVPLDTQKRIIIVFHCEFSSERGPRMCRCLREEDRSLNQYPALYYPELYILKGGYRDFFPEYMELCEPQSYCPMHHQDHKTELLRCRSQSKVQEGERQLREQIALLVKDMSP

[3] = molecular target: Dual specificity protein phosphatase 3 (Homo sapiens, UniProt P51452); experiment: Inhibition of VHR
[4] = molecular target: T3, Dual specificity protein phosphatase 1 (Homo sapiens, UniProt P28562); experiment: Inhibition of MKP1
T3 sequence (P28562 whole entry): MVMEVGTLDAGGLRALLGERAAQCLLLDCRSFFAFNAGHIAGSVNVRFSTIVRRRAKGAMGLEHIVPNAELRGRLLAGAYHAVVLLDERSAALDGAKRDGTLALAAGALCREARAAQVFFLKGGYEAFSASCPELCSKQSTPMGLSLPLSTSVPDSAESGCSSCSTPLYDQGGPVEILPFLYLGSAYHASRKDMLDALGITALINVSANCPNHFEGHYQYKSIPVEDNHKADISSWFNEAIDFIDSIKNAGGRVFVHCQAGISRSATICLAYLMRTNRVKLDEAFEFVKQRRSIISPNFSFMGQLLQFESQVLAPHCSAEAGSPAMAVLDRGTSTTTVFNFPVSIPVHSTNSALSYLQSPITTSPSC

[5] = molecular target: T4, Dual specificity protein phosphatase 6 (Homo sapiens, UniProt Q16828); experiment: Inhibition of MKP3
T4 sequence (Q16828 whole entry): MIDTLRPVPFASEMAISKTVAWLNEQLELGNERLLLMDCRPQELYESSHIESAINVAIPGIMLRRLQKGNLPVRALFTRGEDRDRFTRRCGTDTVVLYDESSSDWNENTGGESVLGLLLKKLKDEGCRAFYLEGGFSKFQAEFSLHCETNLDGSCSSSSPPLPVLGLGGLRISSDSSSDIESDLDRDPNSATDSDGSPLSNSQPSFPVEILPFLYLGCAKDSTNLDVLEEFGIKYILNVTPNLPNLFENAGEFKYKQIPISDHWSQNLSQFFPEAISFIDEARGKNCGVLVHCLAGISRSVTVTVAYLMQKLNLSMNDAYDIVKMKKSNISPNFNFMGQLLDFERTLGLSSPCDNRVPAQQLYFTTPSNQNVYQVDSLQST

[6] = molecular target: T5, Tyrosine-protein phosphatase non-receptor type 1 (Homo sapiens, UniProt P18031); experiment: Inhibition of PTP1B
T5 sequence (P18031 whole entry): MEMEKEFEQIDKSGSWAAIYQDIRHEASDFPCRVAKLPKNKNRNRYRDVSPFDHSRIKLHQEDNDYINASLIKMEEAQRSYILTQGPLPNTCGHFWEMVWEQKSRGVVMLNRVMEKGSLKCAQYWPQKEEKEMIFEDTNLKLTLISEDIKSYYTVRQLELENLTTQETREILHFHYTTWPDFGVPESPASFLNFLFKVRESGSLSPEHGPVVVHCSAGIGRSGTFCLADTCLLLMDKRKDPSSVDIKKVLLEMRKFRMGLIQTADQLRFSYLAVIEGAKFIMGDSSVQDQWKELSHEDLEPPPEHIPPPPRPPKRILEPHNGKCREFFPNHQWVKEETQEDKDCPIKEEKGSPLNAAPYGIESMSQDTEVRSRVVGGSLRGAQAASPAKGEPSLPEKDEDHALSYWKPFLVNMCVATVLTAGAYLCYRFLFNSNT

[7] = Cell cycle arrest in mouse tsFT210 cells assessed as accumulation at G2/M phase by propidium iodide staining-based flow cytometric analysis; type: functional
How it was run: (§1)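 tsFT210 cells synchronized at G2 by 17 h at 39 °C, then released for 4 h at 32 °C with compound (5–50 μM) or DMSO vehicle; 100 nM nocodazole reference. Cell-cycle phase distribution, including sub-G1, determined by flow cytometry.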

tsFT210 [8] = experiment: Inhibition of CDC25 in mouse tsFT210 cells assessed as hyperphosphorylation of CDK1 protein by Western blot analysis; type: cell-based
How it was run: (§2)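 G2-arrested tsFT210 cells (39 °C, 17 h) released at 32 °C for 4 h with compound or vehicle; CDK1 phosphorylation status and total CDK1 assessed by Western blotting.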

tsFT210 [9] = experiment: Induction of apoptosis in mouse tsFT210 cells assessed as increase in subG1 population at 50 uM after 17 hrs by propidium iodide staining-based flow cytometric analysis; type: functional, cell-based; conditions: in the assay text read “after 4 hrs” for “after 17 hrs”; how it was run: as §1
[10] = molecular target: T1, M-phase inducer phosphatase 1; experiment: Inhibition of CDC25A in presence of 2 mM DTT
How it was run: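 In vitro inhibition of purified CDC25A or CDC25B with DTT concentration in the assay buffer varied.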

HL-60 = experiment: cells; conditions: Homo sapiens, HL-60, 48 h
tsFT210 [11] = experiment: Induction of ROS generation in mouse tsFT210 cells at 50 uM at 32 degC for 30 min measured by flow cytometric analysis pretreated with H2DCFDA at 39 degC
[12] = molecular target: T6, M-phase inducer phosphatase 2 (Homo sapiens, UniProt P30305); experiment: Inhibition of CDC25B
T6 sequence (P30305 whole entry): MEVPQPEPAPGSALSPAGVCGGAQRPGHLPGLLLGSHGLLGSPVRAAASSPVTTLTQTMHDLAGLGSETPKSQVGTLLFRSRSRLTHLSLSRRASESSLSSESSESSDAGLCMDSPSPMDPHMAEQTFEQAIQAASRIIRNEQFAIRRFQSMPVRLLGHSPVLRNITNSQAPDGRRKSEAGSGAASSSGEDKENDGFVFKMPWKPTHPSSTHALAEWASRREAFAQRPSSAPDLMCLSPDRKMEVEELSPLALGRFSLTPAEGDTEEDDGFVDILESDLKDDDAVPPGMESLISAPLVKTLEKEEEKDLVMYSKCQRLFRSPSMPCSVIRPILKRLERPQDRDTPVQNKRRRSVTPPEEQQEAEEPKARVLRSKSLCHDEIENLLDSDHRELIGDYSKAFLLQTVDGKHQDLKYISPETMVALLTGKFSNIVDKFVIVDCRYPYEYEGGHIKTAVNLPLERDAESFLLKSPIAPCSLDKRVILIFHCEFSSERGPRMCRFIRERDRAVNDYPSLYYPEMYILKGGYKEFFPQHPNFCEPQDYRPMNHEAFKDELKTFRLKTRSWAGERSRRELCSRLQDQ

[13] = Cell cycle arrest in mouse tsFT210 cells assessed as accumulation at G2/M phase at 5 to 50 uM by propidium iodide staining-based flow cytometric analysis; type: functional; how it was run: as §1
tsFT210 [14] = experiment: Inhibition of CDC25 in mouse tsFT210 cells assessed as hyperphosphorylation of CDK1 protein at 50 uM by Western blot analysis; type: cell-based; how it was run: as §2

Chain of Dual specificity protein phosphatase 3 (P51452 whole entry): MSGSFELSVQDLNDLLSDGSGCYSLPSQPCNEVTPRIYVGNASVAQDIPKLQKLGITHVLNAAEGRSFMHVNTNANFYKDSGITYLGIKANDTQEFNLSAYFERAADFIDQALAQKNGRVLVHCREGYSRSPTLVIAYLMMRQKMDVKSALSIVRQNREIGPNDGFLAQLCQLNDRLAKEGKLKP

Compound | IC50 [1] | IC50 [2] | IC50 [3] | IC50 [4] | IC50 [5] | IC50 [6] | Activity [7] | inhibition (tsFT210 [8]) | Activity (tsFT210 [9]) | IC50 [10] | IC50 (HL-60) | Activity (tsFT210 [11]) | IC50 [12] | Activity [13] | inhibition (tsFT210 [14])
CCCCCCCCCCCCCCCC(NCc1ccccc1O)=C1C(=O)OC(CO)C1=O (mixture of isomers) | 13.5 µM | > 100 µM | 24.9 µM | > 100 µM | > 100 µM | > 100 µM | Dose-dependent effect | Dose-dependent effect | inactive | 13.5 µM | 2.44 µM | inactive |  |  | 
CCCCCCCCCCCCCCCC(NCc1cccc(C)c1)=C1C(=O)OC(CO)C1=O (mixture of isomers) | > 100 µM | > 100 µM | 1.63 µM | > 100 µM | > 100 µM | > 100 µM |  |  | inactive |  |  | inactive | > 100 µM | inactive | inactive
CCCCCCCCCCCCCCC/C(NCc1ccccc1)=C1/C(=O)OC(CO)C1=O (stereo not given) | 16.6 µM | > 100 µM | 11.4 µM | > 100 µM | > 100 µM | > 100 µM | Dose-dependent effect | Dose-dependent effect | inactive | 16.6 µM |  | inactive | 8.42 µM |  | 
